Test results as given in ChEMBL document CHEMBL1944580, “Synthesis of novel sulfonamide-1,2,4-triazoles, 1,3,4-thiadiazoles and 1,3,4-oxadiazoles, as potential antibacterial and antifungal agents. Biological evaluation and conformational analysis studies” (2012).
Values after ≈ are worked out from the molar mass of the structure shown.

Columns and labels:
Salmonella typhimurium [1] = experiment: Antibacterial activity against Salmonella Typhimurium ATCC 13311 after 24 hrs by micro dilution method; type: functional, Salmonella enterica subsp. enterica serovar Typhimurium; conditions: Salmonella enterica, ATCC 13311, 24 h
Outline: (§1)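 Microdilution MIC in 96-well plates. Bacterial suspensions adjusted in sterile saline to 1.0 × 10^5 CFU/ml, giving 1.0 × 10^4 cfu per well in LB broth. Compounds tested at up to 1 mg/ml. Plates incubated 24 h. MIC taken as the lowest concentration with no visible growth under a binocular microscope. OD at 655 nm was also read against a blank and the positive control. Streptomycin and ampicillin were the positive controls.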

Talaromyces funiculosus [2] = experiment: Antifungal activity against Penicillium funiculosum ATCC 36839 after 72 hrs by serial dilution method; type: functional; conditions: ATCC 36839, 72 h
Outline: (§2)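 Modified microdilution MIC. Spores were washed from malt agar cultures with sterile 0.85% saline containing 0.1% Tween 80 and adjusted to about 1.0 × 10^5 per 100 µl well in malt broth. Compounds were dissolved in DMSO (1 mg/ml). Plates incubated 72 h at 28 °C. MIC is the lowest concentration with no visible growth under a binocular microscope. Bifonazole and ketoconazole were the references.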

Listeria monocytogenes [3] = experiment: Antibacterial activity against Listeria monocytogenes NCTC 7973 treated for 24 hrs followed by sub-cultivated for 72 hrs by micro dilution method; type: functional
Outline: (§3)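 2 µl from each well was serially subcultured into 100 µl fresh broth per well and incubated a further 72 h. MBC is the lowest concentration with no visible growth, taken as 99.5% killing of the original inoculum. Streptomycin and ampicillin were the positive controls.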

Enterobacter cloacae [4] = experiment: Antibacterial activity against Enterobacter cloacae human isolate after 24 hrs by micro dilution method; type: functional; outline: as §1
Talaromyces funiculosus [5] = experiment: Antifungal activity against Penicillium funiculosum ATCC 36839 treated for 72 hrs followed by sub-cultivated for 5 days by serial dilution method; type: functional
Outline: (§4)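 MFC obtained after the 72 h, 28 °C malt-broth microdilution (spore inoculum about 1.0 × 10^5 per well, compounds from 1 mg/ml DMSO). 2 µl was serially subcultured into 100 µl broth per well and incubated a further 5 days at 28 °C. MFC is the lowest concentration with no visible growth, taken as 99.5% killing of the original inoculum.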

Micrococcus flavus [6] = experiment: Antibacterial activity against Micrococcus flavus ATCC 10240 after 24 hrs by micro dilution method; type: functional; conditions: ATCC 10240, 24 h; outline: as §1
Penicillium ochrochloron [7] = experiment: Antifungal activity against Penicillium ochrochloron ATCC 9112 treated for 72 hrs followed by sub-cultivated for 5 days by serial dilution method; type: functional; outline: as §4
Salmonella typhimurium [8] = experiment: Antibacterial activity against Salmonella Typhimurium ATCC 13311 treated for 24 hrs followed by sub-cultivated for 72 hrs by micro dilution method; type: functional, Salmonella enterica subsp. enterica serovar Typhimurium; conditions: Salmonella enterica; outline: as §3
Trichoderma viride [9] = experiment: Antifungal activity against Trichoderma viride IAM 5061 treated for 72 hrs followed by sub-cultivated for 5 days by serial dilution method; type: functional; outline: as §4
Penicillium ochrochloron [10] = experiment: Antifungal activity against Penicillium ochrochloron ATCC 9112 after 72 hrs by serial dilution method; type: functional; conditions: ATCC 9112, 72 h; outline: as §2
Aspergillus niger [11] = experiment: Antifungal activity against Aspergillus niger ATCC 6275 after 72 hrs by serial dilution method; type: functional; conditions: ATCC 6275, 72 h; outline: as §2
Staphylococcus aureus [12] = experiment: Antibacterial activity against Staphylococcus aureus ATCC 6538 after 24 hrs by micro dilution method; type: functional; conditions: ATCC 6538, 24 h; outline: as §1
Bacillus cereus [13] = experiment: Antibacterial activity against Bacillus cereus clinical isolate after 24 hrs by micro dilution method; type: functional; outline: as §1
Aspergillus flavus [14] = experiment: Antifungal activity against Aspergillus flavus ATCC 9643 treated for 72 hrs followed by sub-cultivated for 5 days by serial dilution method; type: functional; outline: as §4
Micrococcus flavus [15] = experiment: Antibacterial activity against Micrococcus flavus ATCC 10240 treated for 24 hrs followed by sub-cultivated for 72 hrs by micro dilution method; type: functional; outline: as §3
Aspergillus fumigatus [16] = experiment: Antifungal activity against Aspergillus fumigatus human isolate after 72 hrs by serial dilution method; type: functional; outline: as §2
Aspergillus fumigatus [17] = experiment: Antifungal activity against Aspergillus fumigatus human isolate treated for 72 hrs followed by sub-cultivated for 5 days by serial dilution method; type: functional; outline: as §4
Aspergillus versicolor [18] = experiment: Antifungal activity against Aspergillus versicolor ATCC 11730 treated for 72 hrs followed by sub-cultivated for 5 days by serial dilution method; type: functional; outline: as §4
Enterobacter cloacae [19] = experiment: Antibacterial activity against Enterobacter cloacae human isolate treated for 24 hrs followed by sub-cultivated for 72 hrs by micro dilution method; type: functional; outline: as §3
Fulvia fulva [20] = experiment: Antifungal activity against Fulvia fulva treated for 72 hrs followed by sub-cultivated for 5 days by serial dilution method; type: functional; outline: as §4
Aspergillus niger [21] = experiment: Antifungal activity against Aspergillus niger ATCC 6275 treated for 72 hrs followed by sub-cultivated for 5 days by serial dilution method; type: functional; outline: as §4
Trichoderma viride [22] = experiment: Antifungal activity against Trichoderma viride IAM 5061 after 72 hrs by serial dilution method; type: functional; conditions: IAM 5061, 72 h; outline: as §2
Pseudomonas aeruginosa [23] = experiment: Antibacterial activity against Pseudomonas aeruginosa ATCC 27853 treated for 24 hrs followed by sub-cultivated for 72 hrs by micro dilution method; type: functional; outline: as §3
Aspergillus flavus [24] = experiment: Antifungal activity against Aspergillus flavus ATCC 9643 after 72 hrs by serial dilution method; type: functional; conditions: ATCC 9643, 72 h; outline: as §2
Pseudomonas aeruginosa [25] = experiment: Antibacterial activity against Pseudomonas aeruginosa ATCC 27853 after 24 hrs by micro dilution method; type: functional; conditions: ATCC 27853, 24 h; outline: as §1
Escherichia coli [26] = experiment: Antibacterial activity against Escherichia coli ATCC 35210 treated for 24 hrs followed by sub-cultivated for 72 hrs by micro dilution method; type: functional; outline: as §3
Listeria monocytogenes [27] = experiment: Antibacterial activity against Listeria monocytogenes NCTC 7973 after 24 hrs by micro dilution method; type: functional; conditions: NCTC 7973, 24 h; outline: as §1
Staphylococcus aureus [28] = experiment: Antibacterial activity against Staphylococcus aureus ATCC 6538 treated for 24 hrs followed by sub-cultivated for 72 hrs by micro dilution method; type: functional; outline: as §3
Aspergillus versicolor [29] = experiment: Antifungal activity against Aspergillus versicolor ATCC 11730 after 72 hrs by serial dilution method; type: functional; conditions: ATCC 11730, 72 h; outline: as §2
Bacillus cereus [30] = experiment: Antibacterial activity against Bacillus cereus clinical isolate treated for 24 hrs followed by sub-cultivated for 72 hrs by micro dilution method; type: functional; outline: as §3
Fulvia fulva [31] = experiment: Antifungal activity against Fulvia fulva after 72 hrs by serial dilution method; type: functional; outline: as §2
Escherichia coli [32] = experiment: Antibacterial activity against Escherichia coli ATCC 35210 after 24 hrs by micro dilution method; type: functional; conditions: ATCC 35210, 24 h; outline: as §1

SMILES | MIC (Salmonella typhimurium [1]) | MIC (Talaromyces funiculosus [2]) | MBC (Listeria monocytogenes [3]) | MIC (Enterobacter cloacae [4]) | MFC (Talaromyces funiculosus [5]) | MIC (Micrococcus flavus [6]) | MFC (Penicillium ochrochloron [7]) | MBC (Salmonella typhimurium [8]) | MFC (Trichoderma viride [9]) | MIC (Penicillium ochrochloron [10]) | MIC (Aspergillus niger [11]) | MIC (Staphylococcus aureus [12]) | MIC (Bacillus cereus [13]) | MFC (Aspergillus flavus [14]) | MBC (Micrococcus flavus [15]) | MIC (Aspergillus fumigatus [16]) | MFC (Aspergillus fumigatus [17]) | MFC (Aspergillus versicolor [18]) | MBC (Enterobacter cloacae [19]) | MFC (Fulvia fulva [20]) | other results
CCCn1c(Cc2cc(OC)c(OC)cc2S(=O)(=O)N(C)C)n[nH]c1=O | 650 µM (≈ 250 µg/mL) | 130 µM (≈ 50 µg/mL) | 780 µM (≈ 300 µg/mL) | 650 µM (≈ 250 µg/mL) | 260 µM (≈ 100 µg/mL) | 650 µM (≈ 250 µg/mL) | 390 µM (≈ 150 µg/mL) | 650 µM (≈ 250 µg/mL) | 130 µM (≈ 50 µg/mL) | 130 µM (≈ 50 µg/mL) | 130 µM (≈ 50 µg/mL) | 260 µM (≈ 100 µg/mL) | 260 µM (≈ 100 µg/mL) | 260 µM (≈ 100 µg/mL) | 650 µM (≈ 250 µg/mL) | 130 µM (≈ 50 µg/mL) | 260 µM (≈ 100 µg/mL) | 390 µM (≈ 150 µg/mL) | 780 µM (≈ 300 µg/mL) | 260 µM (≈ 100 µg/mL) | MFC (Aspergillus niger [21]): 260 µM (≈ 100 µg/mL); MIC (Trichoderma viride [22]): 70 µM (≈ 26.9 µg/mL); MBC (Pseudomonas aeruginosa [23]): 780 µM (≈ 300 µg/mL); MIC (Aspergillus flavus [24]): 130 µM (≈ 50 µg/mL); MIC (Pseudomonas aeruginosa [25]): 650 µM (≈ 250 µg/mL); MBC (Escherichia coli [26]): 650 µM (≈ 250 µg/mL); MIC (Listeria monocytogenes [27]): 650 µM (≈ 250 µg/mL); MBC (Staphylococcus aureus [28]): 390 µM (≈ 150 µg/mL); MIC (Aspergillus versicolor [29]): 130 µM (≈ 50 µg/mL); MBC (Bacillus cereus [30]): 650 µM (≈ 250 µg/mL); MIC (Fulvia fulva [31]): 260 µM (≈ 100 µg/mL); MIC (Escherichia coli [32]): 650 µM (≈ 250 µg/mL)
COc1cc(Cc2n[nH]c(=O)n2C(C)C)c(S(=O)(=O)N(C)C)cc1OC | 390 µM (≈ 150 µg/mL) | 260 µM (≈ 100 µg/mL) | 390 µM (≈ 150 µg/mL) | 390 µM (≈ 150 µg/mL) | 260 µM (≈ 100 µg/mL) | 390 µM (≈ 150 µg/mL) | 390 µM (≈ 150 µg/mL) | 390 µM (≈ 150 µg/mL) | 70 µM (≈ 26.9 µg/mL) | 130 µM (≈ 50 µg/mL) | 260 µM (≈ 100 µg/mL) | 390 µM (≈ 150 µg/mL) | 260 µM (≈ 100 µg/mL) | 390 µM (≈ 150 µg/mL) | 390 µM (≈ 150 µg/mL) | 30 µM (≈ 11.5 µg/mL) | 130 µM (≈ 50 µg/mL) | 390 µM (≈ 150 µg/mL) | 390 µM (≈ 150 µg/mL) | 260 µM (≈ 100 µg/mL) | MFC (Aspergillus niger [21]): 390 µM (≈ 150 µg/mL); MIC (Trichoderma viride [22]): 30 µM (≈ 11.5 µg/mL); MBC (Pseudomonas aeruginosa [23]): 390 µM (≈ 150 µg/mL); MIC (Aspergillus flavus [24]): 260 µM (≈ 100 µg/mL); MIC (Pseudomonas aeruginosa [25]): 390 µM (≈ 150 µg/mL); MBC (Escherichia coli [26]): 390 µM (≈ 150 µg/mL); MIC (Listeria monocytogenes [27]): 390 µM (≈ 150 µg/mL); MBC (Staphylococcus aureus [28]): 390 µM (≈ 150 µg/mL); MIC (Aspergillus versicolor [29]): 130 µM (≈ 50 µg/mL); MBC (Bacillus cereus [30]): 780 µM (≈ 300 µg/mL); MIC (Fulvia fulva [31]): 260 µM (≈ 100 µg/mL); MIC (Escherichia coli [32]): 390 µM (≈ 150 µg/mL)
